Active and inactive are the calls of the source.
Experiments:
[1] = Cytotoxicity against human PC3 cells after 72 hrs by MTT assay; assay type: functional, cell-based; settings: PC-3, 72 h
Method in brief: (§1)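 HCT-116, HCT-15, HT-29, DU-145, PC-3 or HEK293/pcDNA3.1 cells in DMEM with 10% FBS were trypsinised and seeded at 5×10^3 cells/well. They received compound at 0.1–100 μM for 72 hr, then MTT (4 mg/mL) for 4 hr. Formazan was dissolved in DMSO and A570 read. IC50 by Bliss method from survival curves; ≥3 experiments, each in triplicate.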

HepG2 [2] = assay: Cytotoxicity against human HepG2 cells after 72 hrs by MTT assay; assay type: functional, cell-based; settings: HepG2, 72 h
Method in brief: (§2)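 MTT assay over 0.1–100 μM with a 72 hr exposure, then 4 hr with MTT (4 mg/mL). Formazan dissolved in DMSO, A570 read. IC50 from survival curves (Bliss method); three independent experiments in triplicate; 100 μM taken as cut-off.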

MDCK = assay: Cytotoxicity against MDCK cells after 72 hrs by MTT assay; assay type: cell-based; settings: Canis lupus familiaris
Method in brief: (§3)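 Seeding was 6×10^3 cells/well (MDCK, NIH/3T3, MCF-7, MDA-MB-231, LS-180, LS-174, LoVo, S1) after trypsinisation, in DMEM with 10% FBS. Compound at 0.1–100 μM for 72 hr, then MTT (4 mg/mL) for 4 hr. Formazan dissolved in DMSO, absorbance at 570 nm. IC50 by Bliss method; means ± SD, ≥3 experiments in triplicate.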

[3] = Cytotoxicity against human S1 cells after 72 hrs by MTT assay; assay type: functional, cell-based; settings: S1, 72 h; method in brief: as §3
[4] = Cytotoxicity against human HCT116 cells after 72 hrs by MTT assay; assay type: functional, cell-based; settings: HCT-116, 72 h; method in brief: as §1
A2780 = assay: Cytotoxicity against human A2780 cells after 72 hrs by MTT assay; assay type: functional, cell-based; settings: A2780, 72 h; method in brief: as §2
MCF7 = assay: Cytotoxicity against human MCF7 cells after 72 hrs by MTT assay; assay type: functional, cell-based; settings: MCF7, 72 h; method in brief: as §3
2008 = assay: Cytotoxicity against human 2008 cells after 72 hrs by MTT assay; assay type: functional, cell-based; settings: Homo sapiens, 2008, 72 h; method in brief: as §2
MDA-MB-231 = assay: Cytotoxicity against human MDA-MB-231 cells after 72 hrs by MTT assay; assay type: functional, cell-based; settings: MDA-MB-231, 72 h; method in brief: as §3
[5] = Cytotoxicity against mouse NIH/3T3 cells after 72 hrs by MTT assay; assay type: cell-based; settings: NIH3T3, 72 h; method in brief: as §3
HEK293 [6] = assay: Cytotoxicity against HEK293 cells expressing pcDNA3.1 after 72 hrs by MTT assay; assay type: cell-based; settings: Homo sapiens, HEK293, 72 h; method in brief: as §1
DU-145 = assay: Cytotoxicity against human DU145 cells after 72 hrs by MTT assay; assay type: functional, cell-based; settings: DU-145, 72 h; method in brief: as §1
Homo sapiens = organism: Homo sapiens; assay: Cytotoxicity against drug-resistant human S1-M1-80 cells expressing ABCG2 G482 mutant after 72 hrs by MTT assay; assay type: functional, cell-based
Method in brief: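 S1-M1-80 colon cells (G482 mutant ABCG2), maintained in medium with 80 μM mitoxantrone, tested by MTT alongside parental S1. 72 hr exposure, MTT 4 hr, DMSO solubilisation, A570. IC50 by Bliss method; SN-38 and topotecan run as comparators; means ± SD of triplicate determinations.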

HepG2 [7] = assay: Cytotoxicity against human HepG2 cells assessed as reduction in cell viability at 10 uM after 24 hrs by Celltiter-Glo luminescent cell viability assay; assay type: cell-based; settings: hepg2, 24 h
Method in brief: (§4)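 Viability of HepG2 cells was measured in parallel with the PXR reporter assay. Cells were transfected, plated at 10,000/well in phenol red-free DMEM with 5% charcoal/dextran-treated FBS, and treated 24 hr with 1 or 10 μM or DMSO. ATP was quantified by CellTiter-Glo luminescence. Means ± SD of triplicates, t-test versus DMSO.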

[8] = Cytotoxicity against human LS180 cells after 72 hrs by MTT assay; assay type: functional, cell-based; settings: LS180, 72 h; method in brief: as §3
HT-29 = assay: Cytotoxicity against human HT-29 cells after 72 hrs by MTT assay; assay type: functional, cell-based; settings: HT-29, 72 h; method in brief: as §1
[9] = target: T1, Nuclear receptor subfamily 1 group I member 2 (Homo sapiens, UniProt O75469); assay: Transactivation of human PXR expressed in human HepG2 cells co-expressing pGL3-CYP3A4-luciferase gene assessed as increase in CYP3A4 promoter activity at 1 uM after 24 hrs by luciferase reporter gene assay; assay type: ADME, cell-based; settings: hepg2, 24 h
T1 sequence (O75469 whole entry): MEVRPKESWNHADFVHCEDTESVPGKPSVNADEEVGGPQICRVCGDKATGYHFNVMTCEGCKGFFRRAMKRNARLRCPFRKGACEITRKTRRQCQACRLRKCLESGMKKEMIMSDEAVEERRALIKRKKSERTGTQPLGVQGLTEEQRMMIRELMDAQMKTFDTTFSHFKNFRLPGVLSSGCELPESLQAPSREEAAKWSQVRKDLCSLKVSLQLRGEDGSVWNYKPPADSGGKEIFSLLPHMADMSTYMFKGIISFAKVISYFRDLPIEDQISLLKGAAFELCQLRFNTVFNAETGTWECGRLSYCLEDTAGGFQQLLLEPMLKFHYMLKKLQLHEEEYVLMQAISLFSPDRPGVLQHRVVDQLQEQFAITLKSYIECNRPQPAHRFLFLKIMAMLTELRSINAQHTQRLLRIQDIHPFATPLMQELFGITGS
Method in brief: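 HepG2 cells were transiently cotransfected with pcDNA3-hPXR and pGL3-CYP3A4-luc; after 24 hr they were plated at 10,000/well in phenol red-free DMEM with 5% charcoal-stripped FBS. […] Activity expressed as fold over DMSO; three independent experiments.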

[10] = Cytotoxicity against human LS174 cells after 72 hrs by MTT assay; assay type: functional, cell-based; settings: LS174, 72 h; method in brief: as §3
[11] = Cytotoxicity against human HCT15 cells after 72 hrs by MTT assay; assay type: functional, cell-based; settings: HCT-15, 72 h; method in brief: as §1
[12] = Cytotoxicity against drug-resistant human S1-M1-80 cells expressing ABCG2 G482 mutant after 72 hrs by MTT assay relative to topotecan; assay type: functional
HCT-116 [13] = assay: Induction of mitochondrial membrane potential loss in human HCT116 cells at 10 uM after 4 hrs by mitotracker red and Alexa Fluor 488 annexin V staining based flow cytometry; assay type: functional
Method in brief: (§5)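 HCT-116 cells in 6-well plates, in complete medium, were exposed to 0, 1 or 10 μM for 4 hr. Harvested cells were stained with MitoTracker Red (4 μL of 10 μM working solution per mL) for 30 min at 37 °C, washed, then given Alexa Fluor 488 annexin V for 15 min in annexin-binding buffer. Flow cytometry emission at 530 and 585 nm; two independent experiments in triplicate.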

[14] = Cytotoxicity against drug-resistant human S1-M1-80 cells expressing ABCG2 G482 mutant after 72 hrs by MTT assay relative to SN-38; assay type: functional
HCT-116 [15] = assay: Induction of mitochondrial membrane potential loss in human HCT116 cells at 1 uM after 4 hrs by mitotracker red and Alexa Fluor 488 annexin V staining based flow cytometry; assay type: functional; method in brief: as §5
HepG2 [16] = assay: Cytotoxicity against human HepG2 cells assessed as reduction in cell viability at 1 uM after 24 hrs by Celltiter-Glo luminescent cell viability assay; assay type: cell-based; settings: hepg2, 24 h; method in brief: as §4
HCT-116 [17] = assay: Induction of mitochondrial membrane potential loss in human HCT116 cells after 4 hrs by mitotracker red and Alexa Fluor 488 annexin V staining based flow cytometry; assay type: functional, cell-based; method in brief: as §5
HCT-116 [18] = assay: Induction of DNA fragmentation in human HCT116 cells at 2.5 uM after 6 hrs by ethidium bromide staining based agarose gel electrophoresis; assay type: functional, cell-based
Method in brief: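 HCT-116 cells were cultured with or without 2.5 μM for 6 hr. Genomic DNA was extracted with a purification kit, resolved on 1% agarose gels at 40 V, stained with ethidium bromide and photographed, with untreated DNA loaded at 500 ng and 1 μg.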

[19] = target: T1, Nuclear receptor subfamily 1 group I member 2; assay: Transactivation of human PXR expressed in human HepG2 cells co-expressing pGL3-CYP3A4-luciferase gene assessed as increase in CYP3A4 promoter activity at 10 uM after 24 hrs by luciferase reporter gene assay; settings: hepg2, 24 h
HEK293 [20] = assay: Induction of morphological changes in HEK293 cells at 0.5 to 10 uM after 68 hrs by inverted microscopy; assay type: cell-based; settings: human, hek293, 68 h
Method in brief: (§6)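 HCT-116, HCT-15 and HEK293 cells were treated with 0, 0.5, 2 or 10 μM for 68 hr. Each treatment was in triplicate. Cells were photographed under an inverted microscope at 20X and representative images shown.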

HEK293 [21] = assay: Cytotoxicity against HEK293 cells expressing ABCG2 gene assessed as reduction in cell viability at 0.001 to 100 uM after 72 hrs by MTT assay; assay type: functional, cell-based; settings: Homo sapiens
Method in brief: (§7)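 HEK293 stably overexpressing ABCB1 or ABCG2 (R2), with empty-vector HEK293/pcDNA3.1 as the parental control, grown in DMEM with 10% FBS at 37 °C and 5% CO2. Cells were trypsinised and seeded at 5×10^3 cells/well, then exposed to serial concentrations for 72 hr. MTT (4 mg/mL) was added for 4 hr, formazan dissolved in DMSO, and A570 read. IC50 from survival curves (Bliss method), means ± SD of triplicates.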

LoVo = assay: Cytotoxicity against human LoVo cells after 72 hrs by MTT assay; assay type: functional, cell-based; method in brief: as §3
HEK293 [22] = assay: Cytotoxicity against HEK293 cells expressing ABCB1 gene assessed as reduction in cell viability at 0.001 to 100 uM after 72 hrs by MTT assay; assay type: functional, cell-based; settings: Homo sapiens; method in brief: as §7
HCT-116 [23] = assay: Induction of morphological changes in human HCT116 cells at 0.5 to 10 uM after 68 hrs by inverted microscopy; assay type: functional, cell-based; method in brief: as §6
HCT-15 = assay: Induction of morphological changes in human HCT15 cells at 0.5 to 10 uM after 68 hrs by inverted microscopy; assay type: functional, cell-based; method in brief: as §6

SMILES	IC50 [1]	IC50 (HepG2 [2])	IC50 (MDCK)	IC50 [3]	IC50 [4]	IC50 (A2780)	IC50 (MCF7)	IC50 2008	IC50 (MDA-MB-231)	IC50 [5]	IC50 (HEK293 [6])	IC50 (DU-145)	also measured
Cc1cc(N2CCOCC2)n2nc3nc4ccccc4cc3c2n1	78.3 µM	> 100 µM	> 100 µM	67.4 µM	88.9 µM	> 100 µM	98.4 µM	> 100 µM	88.2 µM	> 100 µM			
CCN(CC)CCNc1cc(C)nc2c3cc4ccccc4nc3nn12	62.5 µM	67.4 µM	41.6 µM	44.6 µM		87.5 µM	53.5 µM	78.1 µM	58.8 µM	48.2 µM			
Cc1cc(=O)n2nc3nc4ccccc4cc3c2[nH]1	46.5 µM	89.5 µM	> 100 µM	63.6 µM		74.3 µM		88.6 µM		98.4 µM	69.6 µM		
Cc1cc(NCCN(C)C)n2nc3nc4ccccc4cc3c2n1	79.8 µM	> 100 µM	> 100 µM	69.8 µM	65.8 µM	> 100 µM		> 100 µM	48.7 µM	> 100 µM	93.4 µM	59.9 µM	
Cc1cc(NCCCN(C)C)n2nc3nc4ccccc4cc3c2n1	60.5 µM	73.2 µM		83.4 µM		65.8 µM	> 100 µM	87.6 µM		> 100 µM	39.9 µM		
CCN(CC)CCCNc1cc(C)nc2c3cc4ccccc4nc3nn12	78.5 µM	89.9 µM		53.7 µM		55.7 µM		65.3 µM	34.6 µM	> 100 µM	41.8 µM		
CCc1c2c(nc3ccc(O)cc13)-c1cc3c(c(=O)n1C2)COC(=O)[C@]3(O)CC													Activity (Homo sapiens): inactive
Cc1cc(N(C)C)n2nc3nc4ccccc4cc3c2n1	88.8 µM	67.9 µM		58.3 µM	53.6 µM	49.9 µM	79.6 µM	47.9 µM	44.8 µM			28.6 µM	
CO[C@H]1/C=C/O[C@@]2(C)Oc3c(C)c(O)c4c(O)c(c(/C=N/N5CCN(C)CC5)c(O)c4c3C2=O)NC(=O)/C(C)=C\C=C\[C@H](C)[C@H](O)[C@@H](C)[C@@H](O)[C@@H](C)[C@H](OC(C)=O)[C@@H]1C [RIFAMPIN]													Activity (HepG2 [7]): Toxic
Cc1cc(Cl)n2nc3nc4ccccc4cc3c2n1	0.9 µM	9.7 µM	19.7 µM	0.8 µM	0.6 µM	11.6 µM	7.4 µM	17.4 µM		23.6 µM	7.8 µM	1.2 µM	IC50 [8]: 1.02 µM; IC50 (HT-29): 0.791 µM; Activity [9]: Not Active; IC50 [10]: 0.875 µM; IC50 [11]: 0.671 µM; fold change (FC) [12]: 3; Activity (HCT-116 [13]): 98.36%; fold change (FC) [14]: 3; Activity (HCT-116 [15]): 68.46%; Activity (HepG2 [16]): Non-toxic; Activity (HCT-116 [17]): Dose-dependent effect; Activity (HCT-116 [18]): Active; Activity [19]: Not Active; Activity (HEK293 [20]): Toxic; Activity (HEK293 [21]): Active; IC50 (LoVo): 0.994 µM; Activity (HEK293 [22]): Active; Activity (HCT-116 [23]): Active; Activity (HepG2 [7]): Toxic; Activity (HCT-15): Active
